# TRPC6 inhibitor: mouse TRPC6 channel inhibition; Q61143; HEK293-TRPC6, membrane potential dye, ACh-evoked depolarization; stronger effect = lower value; B-score at 10 µM; 1.1% of 310,000 active; AID 2553;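 active = B-score under library mean minus 3 SD, initial fluorescence not abnormally high, positive integrated signal ratio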;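 note: B-score derived from integrated fluorescence ratio over the kinetic read; more negative B-score means stronger inhibition of depolarization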
# Target sequence (Q61143 whole entry, looked up): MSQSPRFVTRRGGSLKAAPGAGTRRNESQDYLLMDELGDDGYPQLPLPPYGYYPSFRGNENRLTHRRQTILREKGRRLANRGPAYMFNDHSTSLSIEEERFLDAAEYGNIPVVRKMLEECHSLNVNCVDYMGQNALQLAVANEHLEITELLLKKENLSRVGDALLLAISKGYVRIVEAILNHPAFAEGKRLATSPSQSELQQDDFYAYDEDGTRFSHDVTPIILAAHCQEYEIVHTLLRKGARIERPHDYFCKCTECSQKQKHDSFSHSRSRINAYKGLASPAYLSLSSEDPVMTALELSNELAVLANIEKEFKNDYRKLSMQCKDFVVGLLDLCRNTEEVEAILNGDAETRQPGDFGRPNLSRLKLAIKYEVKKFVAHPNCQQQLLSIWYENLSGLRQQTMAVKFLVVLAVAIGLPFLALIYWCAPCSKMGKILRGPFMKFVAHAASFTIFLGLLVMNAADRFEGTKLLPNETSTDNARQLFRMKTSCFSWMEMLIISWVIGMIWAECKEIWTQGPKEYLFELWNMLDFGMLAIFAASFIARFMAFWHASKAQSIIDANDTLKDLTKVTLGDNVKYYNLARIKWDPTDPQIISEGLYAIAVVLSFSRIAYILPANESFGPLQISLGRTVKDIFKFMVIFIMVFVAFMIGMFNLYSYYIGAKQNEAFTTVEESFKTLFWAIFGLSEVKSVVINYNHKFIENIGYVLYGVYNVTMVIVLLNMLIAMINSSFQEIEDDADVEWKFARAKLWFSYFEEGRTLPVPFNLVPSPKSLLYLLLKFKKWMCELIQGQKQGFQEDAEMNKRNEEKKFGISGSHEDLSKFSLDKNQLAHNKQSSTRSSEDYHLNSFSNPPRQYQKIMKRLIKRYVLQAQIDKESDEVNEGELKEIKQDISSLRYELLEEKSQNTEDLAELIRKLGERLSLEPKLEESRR
# TRPC6 act: activators of mouse TRPC6 channel. Q61143. B-score at 10 µM. 0.13% of 310,000 active. AID 2550. HEK293-TRPC6 membrane potential dye fluorescence; stronger effect = higher value;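 active = B-score of the integrated fluorescence ratio above library mean plus 3 SD, and starting fluorescence ratio within library mean plus 5 SD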;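 note: higher score means more depolarization so channel activation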
# FID counter: fluorescent intercalator displacement, NS3 helicase counter-screen. DNA fluorescent intercalator displacement, fluorescence. inhibition, % at 7.9 µM. 0.17% of 290,000 active. AID 1845; in the data active = inhibition above about 37%;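 note: higher means more ethidium bromide displaced from hairpin DNA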
# TRPC4 agonist: TRPC4 (mouse) channel activation; Q9QUQ5; HEK293 TRPC4beta/mu-opioid, Fluo4 calcium fluorescence; stronger effect = higher value; AID 2237; B-score at 10 µM; 0.49% of 310,000 active;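 active = B-score above 5 SD of library B-scores, and initial fluorescence ratio not above library mean plus 5 SD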;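 note: positive B-score marks a calcium rise read as TRPC4 activation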
#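 Assay system – TRPC4beta and mu-opioid receptor HEK293 stable cells · Measured by – Fluo4 fluorescence, kinetic · Schedule – dye loading 45 min room temperature, 110 s kinetic read · Read-out – B-scored integrated calcium fluorescence ratio · Controls – buffer and maximal DAMGO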
# TRPC4 PAM: TRPC4 (mouse) allosteric potentiation | HEK293 TRPC4beta/mu-opioid, DAMGO EC20, Fluo-4 Ca2+ flux; stronger effect = higher value | B-score at 10 µM | 0.42% of 310,000 active | AID 2227;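 active = B-score of calcium response area above 5 SD of library B-scores, with initial fluorescence ratio within 5 SD of library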
# TRPC4 inh: inhibitors of mouse TRPC4 channel. Q9QUQ5. AID 2247. 0.39% of 300,000 active. HEK293 TRPC4beta/mu-opioid, DAMGO-evoked Fluo4 calcium flux; stronger effect = lower value. B-score at 10 µM;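 active = B-score over 3 SD under the library average, no early fluorescence shift, positive overall ratio signal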
#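 Assay system: HEK293 cells with stable TRPC4beta plus mu-opioid receptor expression; Probe or stimulus: DAMGO in two steps, submaximal then maximal; Dosing: single-point compound dosing; Measured by: Fluo4 calcium-dye fluorescence, kinetic read; Read-out basis: B score from integrated Fluo4 fluorescence ratio.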
# TRPC4 sel inh 2: second selectivity test of TRPC6 inhibitors: effect on mouse TRPC4 | shares compounds with TRPC6 inhibitor | AID 2776 | HEK293 TRPC4/MOR, membrane potential dye fluorescence; channel activated by saturating DAMGO dose | 42% of 920 active | inhibition, % at 10 µM;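 active = compounds whose fluorescence signal differed from control wells by over 3 SD, either direction, in both duplicate plates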
# TRPC4 spec: mouse TRPC4 off-target activity of TRPC6 inhibitors; shares compounds with TRPC6 inhibitor; HEK293 TRPC4/mu-opioid, membrane potential fluorescence; activity change, negative = inhibition, % at 10 µM; 61% of 920 active; AID 2777;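 active = rise or fall in signal beyond 3 SD of buffer-only wells in both replicate plates, either sign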;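 note: integrated kinetic ratio of fluorescence range over baseline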
# HEK293 MPD ctr 2-1: second counter-screen for TRPC6 inhibitors: parental HEK293 cells. 31% of 920 active. signal change vs control, % at 10 µM. shares compounds with TRPC6 inhibitor. parental HEK293 membrane potential dye fluorescence; maximal acetylcholine challenge after compound addition;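 active = membrane potential signal moving either way by over 3 SD of the maximum-effect control, in both duplicate plates, meaning non-specific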
# HEK293 MPD ctr-1: checks TRPC6 inhibitor effects in parental HEK293 cells; shares compounds with TRPC6 inhibitor; parental HEK293 membrane potential dye fluorescence; membrane potential signal change, % at 10 µM; 60% of 920 active; AID 2780;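 active = membrane potential signal shifting up or down by more than 3 SD of buffer-only wells, on both duplicate plates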
# HEK293 MPD ctr-2: parental HEK293 nonspecific activity of TRPC6 modulators. membrane potential dye fluorescence. 51% of 2,400 active. membrane potential signal change, % at 10 µM. shares compounds with TRPC6 inhibitor. AID 488924;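 active = membrane potential signal moves up or down beyond 5 SD from buffer-only wells, on both duplicate plates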
# HEK293 MPD ctr 2-2: second counter-screen for TRPC6 modulators: effect in parental HEK293 cells; shares compounds with TRPC6 inhibitor; membrane potential dye fluorescence; after compound, maximal acetylcholine stimulation; inhibition, % at 10 µM; 14% of 2,400 active; AID 488926;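 active = membrane potential signal drops by more than 5 SD from the mean control signal, in both duplicate plates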
# TRPC4/MOR mod: selectivity of TRPC6 modulators against mouse TRPC4; shares compounds with TRPC6 inhibitor; HEK293 TRPC4/mu-opioid, membrane potential fluorescence; percent change from control (negative = decrease, positive = increase), % at 10 µM; 69% of 2,400 active; AID 488927;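 active = membrane potential signal moved up or down beyond 5 SD of buffer control wells, in both duplicate plates, actives on both sides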
# TRPC4 ctr inh 2: second check of whether TRPC6 modulators also affect mouse TRPC4; shares compounds with TRPC6 inhibitor; HEK293 TRPC4/mu-opioid, membrane potential dye fluorescence; stimulated with maximal-effect DAMGO; inhibition, % at 10 µM; 55% of 2,400 active;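 active = drop in membrane potential signal beyond 5 SD of the control wells in both duplicate plates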;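 note: TRPC4 counter screen for TRPC6 hits run under conditions tuned for TRPC6 not TRPC4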
# TRPC6 block conf: mouse TRPC6 inhibitor confirmation. inhibition, % at 10 µM. 43% of 3,300 active. AID 488960. HEK293-TRPC6, membrane potential dye, ACh-evoked depolarization. shares compounds with TRPC6 inhibitor;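 active = fluorescence ratio falls more than 5 SD below the full-stimulation control mean, in both duplicate runs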;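 note: integrated fluorescence ratio of peak minus minimum over baseline after agonist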
# TRPC6 act conf: mouse TRPC6 activator confirmation | shares compounds with TRPC6 inhibitor | HEK293-TRPC6 membrane potential dye fluorescence, FDSS | activation, % at 10 µM | 11% of 2,800 active;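 active = ratio signal rise beyond 5 SD above unstimulated control wells' mean, seen in both duplicate runs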
# Hits are given with their value; – = inactive; · = no result given. In the library only some 2.3% were active in any assay of this set; here they are far more common.
SMILES,TRPC6 inhibitor,TRPC6 act,FID counter,TRPC4 agonist,TRPC4 PAM,TRPC4 inh,HEK293 MPD ctr-2,HEK293 MPD ctr 2-2,TRPC4/MOR mod,TRPC4 ctr inh 2,TRPC6 block conf,TRPC6 act conf,others
COc1ccc(CNC(=O)Cn2nc(C)n3cccc3c2=O)cc1,–,–,–,–,–,–,·,·,·,·,·,·,
O=S(=O)(Nc1cccnc1)c1ccc(Br)c2ccccc12,–,–,–,–,–,–,·,·,·,·,·,·,
CCOC(=O)C1(CC2CC2)CCN(Cc2cn[nH]c2-c2cccc(F)c2)CC1,–,–,–,–,–,–,·,·,·,·,·,·,
CN(CCOc1ccccc1)C(=O)C1CCN(C(=O)c2ccc(F)cc2)CC1,–,–,–,–,–,–,·,·,·,·,·,·,
Cc1ccc(NC2(C#N)C(=O)Nc3ccccc32)cc1C (configuration not stated),–,–,–,–,–,–,·,·,·,·,·,·,
COc1ccc(/C=N/Nc2nc3ccccc3[nH]2)cc1OC,-5.2,–,–,–,–,–,-101%,–,-18%,50%,59%,–,
CCOc1ccc(NC(=O)CN(C)C(=O)C2CC(=O)N(c3ccc4c(c3)OCCO4)C2)cc1OCC (configuration not stated),–,–,·,–,–,–,·,·,·,·,·,·,
Cc1ccc2nc(NCCCN3CCOCC3)c(C=NCCCN3CCOCC3)c(=O)n2c1,-8.9,–,–,–,–,–,-350%,80%,-66%,53%,64%,–,
CCc1ccc(NC(=O)CSc2nnc(CNC(=O)c3cccs3)o2)cc1,–,–,–,–,–,–,·,·,·,·,·,·,
O=C(c1cccc(F)c1)N1CCN(S(=O)(=O)c2ccc(C(F)(F)F)cc2)CC1,-12,14,–,–,–,·,–,–,–,–,62%,72%,
COc1cccc(NC2=C(NCCO)C(=O)c3ccccc3C2=O)c1,–,–,–,–,–,–,·,·,·,·,·,·,
Cn1c(SCc2ccccc2Cl)nc2c1c(=O)[nH]c(=O)n2C,–,–,–,–,–,–,·,·,·,·,·,·,
Cc1ccccc1OCC(=O)NCCS(=O)(=O)N1CCN(c2ccc(F)cc2)CC1,-10,–,·,–,–,–,·,·,·,·,95%,·,TRPC4 sel inh 2=–;TRPC4 spec=–;HEK293 MPD ctr 2-1=–;HEK293 MPD ctr-1=–
CC(C)n1c(SCC(=O)N2c3ccccc3CCc3ccccc32)nc2c1c(=O)n(C)c(=O)n2C,·,·,–,·,·,·,·,·,·,·,·,·,
CCOC(=O)Nc1ccc2c(c1)N(C(=O)N1CCN(C)CC1)c1ccccc1S2,-5.3,–,–,–,–,–,–,–,–,36%,–,–,
COc1cccc2oc3ccc(C#CC4(N)CCCCC4)cc3c(=O)c12,-11,–,–,–,–,–,·,·,·,·,–,–,TRPC4 sel inh 2=68%;TRPC4 spec=–;HEK293 MPD ctr 2-1=237%;HEK293 MPD ctr-1=–
COc1ccc(N2CC(C(=O)N[C@H](C(=O)NC(C)c3ccccc3)C(C)C)CC2=O)cc1 (some centres not stated),–,–,–,–,–,–,·,·,·,·,·,·,
CC12CNCC(C)(CN(C(c3ccccc3)c3ccccc3)C1)C2,-5.6,–,–,–,–,–,182%,–,76%,90%,–,·,
O=C(c1ccc2c(=O)n3c(nc2c1)CCCCC3)N1CCN(C(c2ccccc2)c2ccccc2)CC1,-11,–,–,–,–,–,·,·,·,·,–,–,TRPC4 sel inh 2=–;TRPC4 spec=-9.3%;HEK293 MPD ctr 2-1=–;HEK293 MPD ctr-1=–
Cc1ccc(/C=N/NC(=O)Cc2c(F)cccc2Cl)s1,–,–,–,–,–,–,·,·,·,·,·,·,
COc1ccc(-n2nc(C(N)=O)nc2-c2ccccc2)cc1,-5.8,–,–,–,–,–,–,–,–,–,48%,·,
CN(C)CCCn1cnc2c1c(=O)[nH]c(=O)n2Cc1ccccc1,–,–,–,–,–,–,·,·,·,·,·,·,
CN(Cc1ccccc1)S(=O)(=O)c1ccc(Cl)c(C(=O)NCc2cccnc2)c1,–,–,·,–,–,–,·,·,·,·,·,·,
Cc1nnc(Nc2ccc3c(c2)ncn3C)c2ccccc12,-9.5,–,–,–,–,–,·,·,·,·,56%,–,TRPC4 sel inh 2=–;TRPC4 spec=-24%;HEK293 MPD ctr 2-1=-7.0%;HEK293 MPD ctr-1=-324%
Cc1ccc(N2C=Nc3ccc(C)c4nc(C)cc2c34)cc1,-10,–,–,–,–,–,-248%,64%,-52%,74%,60%,–,
Cc1cccn2c(CNC3CCCc4ccccc43)c(C(=O)N3CCCCC3)nc12 (configuration not stated),-7.98,–,–,–,–,–,420.0%,75.0%,92.5%,55.0%,74.0%,·,
CCOC(=O)CNC(=O)Cn1cnc2c(nnn2-c2cccc(OC)c2)c1=O,–,–,–,–,–,–,·,·,·,·,·,·,
C[n+]1ccc(/C=C/c2ccccc2O)c2ccccc21,-5.7,–,–,–,–,–,-81%,–,-16%,–,42%,–,
O=C(c1cccc(-n2cccc2)c1)N1CCN(S(=O)(=O)c2ccccc2)CC1,-7,–,·,–,–,–,·,·,·,·,66%,–,TRPC4 sel inh 2=–;TRPC4 spec=–;HEK293 MPD ctr 2-1=–;HEK293 MPD ctr-1=–
O=C(O)C1CC(c2ccccc2)=Nc2ccccc2S1 (configuration not stated),-5.3,–,–,–,–,–,136%,–,28%,–,–,·,

# From PubChem BioAssay
